According to the EternaBench riboswitch data:

System: MS2 coat protein
Assay: apparent Kd, MS2 coat protein; higher = weaker binding; RNA-MaP array; FMN 200 µM where present
Method in brief: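 Binding was read on Illumina sequencing-chip clusters where stalled E. coli RNA polymerase had transcribed each design. A titration of SNAP-549-labelled MS2 coat protein began at 0.7 or 1.5 nM and doubled to 3 µM, once without ligand and once with constant ligand, in 100 mM Tris-HCl pH 7.5, 80 mM KCl, 4 mM MgCl2, BSA, DTT, yeast tRNA and Tween-20. The apparent Kd is the median of filtered per-cluster binding-curve fits, based on green signal normalised to red-channel RNA signal and control-cluster median Fmax.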

[1] = designed as: OFF switch for flavin mononucleotide, no ligand
[2] = ligand present: flavin mononucleotide, designed as: OFF switch for flavin mononucleotide
[3] = designed as: ON switch for flavin mononucleotide, no ligand
[4] = ligand present: flavin mononucleotide, designed as: ON switch for flavin mononucleotide

Sequence	apparent Kd [1]	apparent Kd [2]	apparent Kd [3]	apparent Kd [4]
CCAUUUCAGUAAGGAUAUAUAAACAUGACGAUACAUGAGGAUCACCCAUGUGUAGAAGGUACUAAUACAUAUAAUGCAAUGCUC	20.4 nM	17.2 nM		
ACACAACAUGAGGAUCACCCAUGUUUUCGAUUCACAGGAUAUGGGACAUCCGGAGGGUGACCAGAAGGGUGACUCG			29.9 nM	18.8 nM
UGGUACUAGCGAGGAUAUGGGAAGAUACAUGAGGAUCACCCAUGUUUAAGAAUGCCGAGAGGCAACUAGAAGGCCCUAGUACCU			456 nM	69.4 nM
AUCAGCUCGUCAGGAUAUAUGUCACUGCUUCGGCAGUGUGGUAAGAUCACAUGAGGAUCACCCAUGUAGAAGGGACGAGCUGAU	29.7 nM	78 nM		
UCUUAACAUGAGGAUCACCCAUGUGAGGAUAUGAUGCAGCAGUGGUCUACGCUGUGCAUCAGAAGGUACAUGGG	23 nM	20.1 nM		
UUUGGGAGCACAGGAUAUGGCGCGUCGACCGCGCCAGAAGGGUGAUUCUGUUGGUGGCCACAUGAGGAUCACCCAUGUGCCUCC			42.4 nM	55.3 nM
AUGAGAAAAGCAGGAUAUCUAUUGGCUCAGAAACAUGAGGAUCACCCAUGUAGAGAAGGGCUAAGACCGACUCUUCGGAGUUGA	5.68 nM	6.51 nM		
AAGAAACAUGAGGAUCACCCAUGUAAAUUUAAGAGAGGAUAUCGUACAUGGAAGAUUUAACGAGAAGGCUCUAGAA			26 nM	16.1 nM
UGAGCUGAAGGAUAUGCGUAAUCUCGGUGACGAGUAGAUCUACAUGAGGAUCACCCAUGUAGAAGGUCAGUUCU	15.5 nM	17.5 nM		
UGCAUGUAAGGAUAUGCAUCCGCCGACGUCCCGGCGCCACAGCAGAAGGUACAUGAGGAUCACCCAUGUGUCCC	21.3 nM	49.2 nM		
GCCGAGUGAGGAUAUACAUGAGGAUCACCCAUGUAAACACGAAAGCAAGUGUCCCUCAGUAGAAGGCGCCUGGA	14.2 nM	16.6 nM		
AAUGUUUUCAUAGGAUAUUGACAUUUAUUUAUUCAAGAAGGAUGAUUACAUGAGGAUCACCCAUGUUAAAAUGGAUUAACUAGU	54.4 nM	162 nM		
UUACUCAUGUAAGGAUAUGCAGCCGAAGCGGCUGCAGAAGGUACUAUAAUACAUGAGGAUCACCCAUGUAAAAUAAAUAAAGUU			20.4 nM	16.3 nM
GCAUCGCAUGUCAGGAUAUGCUGUACCUUGGUACAGCAGAAGGGACAUGAGGAUCACCCAUGUGCCUACGAUGC	29.2 nM	169 nM		
GAAAUUACAUGAGGAUCACCCAUGUAGGAUAUCGCUAUUGUAAUCAUGUUACAUGAUUACAAUAGCGAGAAGGACGUGAGAAAG	22.9 nM	25.6 nM		
GGAUCGAGUGUGAGGAUAUGCUGGUCGUAAGAUCAGCAGAAGGCACAUGAGGAUCACCCAUGUGAAAACGGUCC	24.7 nM	164 nM		
AUAUAUGCUAACAUGAGGAUCACCCAUGUGUUAUACUUAAUAUAGGAUAUGUUUAUACUUUUUGGGCAGAAGGAUGGCAUAUAU			26.1 nM	21.8 nM
AAAAUCAAUAGAGGAUAUUCAUACACUACAUACGGAGAAGGCUAACAAUCAUGAGGACAUGAGGAUCACCCAUGUUGUGACCAU			25.9 nM	17.1 nM
GAAUGUCGGGUAGGAUAUGACGUGCCACGGAGGUCAGAAGGGCCACGACAUGAGGAUCACCCAUGUACUAUGUUCCUUUUUCGA	13.6 nM	31.8 nM		
AGUGACGGUACAGGAUAUGCUGGACUUUGUCCAGCAGAAGGGUAUUAACAUGAGGAUCACCCAUGUUCCGUCACCAAAUUUAAU			41 nM	7.4 nM
GGGUGAUCUUUAGGAUAUCCCGCGCCAAAGUGCGUUUAUACUACAUGAGGAUCACCCAUGUAACGGGAGAAGGGAGGAAGCCCG			81.7 nM	29 nM
GUGUAGAUAGGAUAUGCUUUGAGCCUACGAAAGUACGCUCGACAUGAGGAUCACCCAUGUAGAAGGGUUUACAC	119 nM	58.9 nM		
GUUUUUCCUCAUGUACAUGAGGAACAUGAGGAUCACCCAUGUAGAAGGAAUUUUUUUAAGUUUAGUUAGGAUAUACAUAUAUUU	72.9 nM	64.5 nM		
GGAUGACAAAGUCAUCCAAAUCGAACAUGAGGAUCACCCAUGUAGGAUAUCCUACUGAAACAGUAGGAGAAGGACAUGUGCUUU	52.9 nM	157 nM		

Sequence	apparent Kd [1]	apparent Kd [2]	apparent Kd [3]	apparent Kd [4]
CGCGCGCGUGUUAGGAUAUAUGUGUGUGGUUAUUUAUAGAAGGGACAUGAGGAUCACCCAUGUGUGUGGGCGCG	520 nM	489 nM		
UAAGCGAUACAGAAGGGAAACAUGAGGAUCAGCCGCGACAUGAGGAUCACCCAUGUUUACUUAUUUCAGGAUAUGUACAGUAGC			612 nM	272 nM
CGCGAACAGGUUAACAUGAGGAUCACCCAUGUGGACUCAUGGUAGGAUAUCGGGAAGGAGGAAACCGAGAAGGGCCGGUGAGCC			324 nM	107 nM
AAACUGCAUGUGAGGAUAUGCACCGACUAAACCGGGCAGAAGGCACAUGAGGAUCACCCAUGUCAUCCUAUUGC	8.62 nM	18.1 nM		
AUCAGCUCCUCAGGAUAUACAUCACUGCUUCGGCAGUGUAUUAAGAUCACAUGAGGAUCACCCAUGUAGAAGGGAGGAGCUGAU	29.5 nM	336 nM		
UUAUUUAUACAAGGAUAUCUAUUGUUAAUACGACUUACAUGAGGAUCACCCAUGUUUUUAUGUUUAGAGAAGGUGUAUUUUCAG			41.4 nM	31.8 nM
CGCCGACAUGAGGAUCACCCAUGUCACAUCUGGUCAGGAUAUGGUGUGGUUUGGCUAUUGCCAGAAGGGACCUCAG			101 nM	102 nM
CUGUACAUAGGAUAUAGUUGUUUUUACAUGAGGAUCACCCAUGUUACUCCUCUCUCUCUUCUAGAAGGAUGUUUCU	65.8 nM	50.1 nM		
GGUGCGUAUGUGAGGAUAUGCUGGUCCUUGGAUCGGCAGAAGGUACAUGAGGAUCACCCAUGUGGUGUCGUUCU	382 nM	251 nM		
AUAUCUAUAUCAGGAUAUGGACAGGCCUGUCCGUAUUGAGACAGUAACAUGAGGAUCACCCAUGUCCAGAAGGGAUCUAUAUAU	53.7 nM	45.7 nM		
CCGAUGUUAGGAUAUACUGCCCGUGGGAUAAACGCCGGGUAGUAGAAGGAACAUGAGGAUCACCCAUGUGACAC	39.6 nM	220 nM		
AUGCUAUUAGGAUAUACAUGAGGAUCACCCAUGUCGCUCGAUCGACGGCUAAGACUAUGUAGAAGGGAUUACGU	95.7 nM	94.4 nM		
UUUUGGCAUGUAGGAUAUGGGUCCGAUUAGGAUUUAGAAGGACAUGAGGAUCACCCAUGUGCAUUUAAUUGGUCAUUACCUUUU	84.9 nM	115 nM		
AUCAGCUCGUCAGGAUAUACGUCCUGGUAAGAUCACAUGAGGAUCACCCAUGUAGAAGGGACGAGCUGAUAAGCACGAAAGUGC	18.6 nM	81.6 nM		
AUCAGCUCGUCAGGAUAUGCGUCACUGCUUCGGCAGUGUGGUAAGAUCACAUGAGGAUCACCCAUGUAGAAGGGACGAGCUGAU	9.91 nM	75.2 nM		
UAGUUAUUCACAGGAUAUCGCCUCUUAUUACAUGAGGAUCACCCAUGUUUAGUUAGUUACAUGUUCGAGAAGGGUGUAGUUGUU	554 nM	819 nM		
CGGCGCUGUCGAGAGGAUAUGCGGUGAUGGACAUGAGGAUCACCCAUGUUAGCGAUAGCAUUACGGUAGAAGGCUCUACAGCUGC			34.7 nM	16.3 nM
AUCGUGAGAGGAUAUACAUGAGGAUCACCCAUGUUUCGAACACCAUGCGGUCAUUUGCGUAGAAGGCUCGUGCG	29.1 nM	87.1 nM		
AGAUUCAUGGCCCGUUUGGGCCCACAUGAGGAUCACCCAUGUGAGGAUAUGACGUACCUGACUCGUCAGAAGGCGCAUGCGAAA	7.45 nM	16.7 nM		
CCUGUGUGAGGAUAUGGUGUUGGCCACAAGGAAUAGCUCCUCCAGAAGGCACAUGAGGAUCACCCAUGUCGUGG	17.6 nM	80.3 nM		
CCCGCGAUGUCAGGAUAUAGUCGGAGGUGCAGACUAGAAGGGACAUGAGGAUCACCCAUGUGCGUGAAAAUUUAAAACCUAAAU	39.3 nM	119 nM		
UUGCGGUAGGAGAAGGACAGAGGCGGAAACACAAACAUGAGGAUCACCCAUGUAGGAUAUCCUACCUAACGCGGAUACCUCCAG	14 nM	39.6 nM		
CGGCGACAUGAGGAUCACCCAUGUCAAGAGUGGUCAGGAUAUGGUAUGAGAUGAGUAUGGCCAGAAGGGACAUAAG			29.1 nM	21.2 nM
UGUUGUAUUACAGGAUAUCUAUUGGUUUUAUUUAGAGAAGGGUAUUCACAUGAGGAUCACCCAUGUAUAUACGAGGAAGUUGUG			60.5 nM	66.9 nM
